Source: article PMC9719714 (International Journal of Nanomedicine, 2022)
Several values for one entry are separate records, joined by “and”; a condition that tells them apart may be missing. Equal entries are not always repeated. Where two headings read alike, the source gives them in different places. Values belong to the molecule of their own block, whether it stands above or below them.

Experiments:
[1] = tested on: MRSA-pvl-; assay: Time-kill experiment; type: cell-based, Staphylococcus aureus; settings: >3 h of exposure (Figure S2)
Procedure, shortened: (§1)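 S. aureus suspension (1.5 × 10^5 CFU/mL) and test compound, prepared at 150 μg/mL before mixing, were added in equal volumes to flasks of MH broth. A flask without test compound served as control. Flasks were shaken at 150 rpm and 37°C for 24 h. At set intervals, 100 μL aliquots were spread on MH agar for colony counts.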

[2] = tested on: MRSA; assay: Time-kill experiment; type: cell-based, Staphylococcus aureus; settings: for inhibition at 150 µg/mL: Staphylococcus aureus, MRSA, read-out: percentage of inhibition (time-kill)
Procedure, shortened: as §1

[3] = tested on: MSSA; assay: Time-kill experiment; type: cell-based, Staphylococcus aureus
Procedure, shortened: as §1

[4] = tested on: MRSA-pvl+; assay: Time-kill experiment; type: cell-based, Staphylococcus aureus; settings: >3 h of exposure (Figure S2)
Procedure, shortened: as §1

[5] = tested on: MSSA; assay: Kirby-Bauer disk diffusion test; type: cell-based, Staphylococcus aureus; settings: 18 h
Procedure, shortened: (§2)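 Disk diffusion followed CLSI 2013. Sterile disks soaked in test compound (0–1000 µg/mL) were placed on MH agar and held 30 min at room temperature for diffusion. Plates were then incubated 18 h at 37°C and zones of inhibition read. Controls were distilled water (negative) and a 30 µg cefoxitin disk (positive). Strains were MSSA ATCC 25923 and community-acquired MRSA-pvl+ (A33) and pvl- (172817) lab isolates.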

[6] = tested on: MRSA-pvl-; assay: CFU counting method; type: cell-based, Staphylococcus aureus; settings: 50 µg/mL
Procedure, shortened: (§3)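 S. aureus strains (MRSA ATCC 700699; community-acquired MRSA-pvl+ A33 and MRSA-pvl- 172817 from the lab collection) at 1.5 × 10^5 CFU/mL were combined in well plates with MH broth and test compound (0–1000 μg/mL). Plates were shaken 4 h at 37°C, then diluted 100-fold and swabbed onto MH agar. After drying at room temperature, plates were incubated 18 h at 37°C and colonies counted. Percentage inhibition was calculated relative to distilled water (negative control); cefoxitin served as positive control.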

[7] = tested on: zebrafish embryos; assay: Reactive oxygen species; type: in vivo
Procedure, shortened: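 Wild-type AB zebrafish embryos at 24 hpf, one per well and 10 per group, were exposed to five concentrations of test compound for 30, 60, 120 or 240 min. Controls were distilled water and 0.5 mM H2O2. Embryos were washed in PBS and spun 10,000 rpm, 5 min, 4°C. They were homogenized in cold PBS and spun 12,372 rpm, 30 min, 4°C. Supernatant was incubated with DCFH-DA (stock 10 mg/mL in DMSO) 30 min in the dark; fluorescence read at ex 485/em 530 nm, in triplicate.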

[8] = tested on: MRSA-pvl+; assay: Kirby-Bauer disk diffusion test; type: cell-based, Staphylococcus aureus; settings: 18 h
Procedure, shortened: as §2

[9] = tested on: MRSA; assay: HRTEM observation of treated bacteria; type: cell-based, Staphylococcus aureus; settings: 150 µg/mL for 12 h
Procedure, shortened: (§4)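 After the time-kill exposure, MRSA (ATCC 700699) and MSSA (ATCC 25923) cells were processed for electron microscopy. Reagents included glutaraldehyde, cacodylate buffer, osmium tetroxide and acetone, followed by resin embedding. Sections of 1 µm were cut and stained with toluidine blue, and areas were chosen by light microscopy. Sections were then mounted on 100-mesh copper grids, stained 15 min with 1% aqueous uranyl acetate, washed, and imaged at 100 kV.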

[10] = tested on: MRSA-pvl+; assay: CFU counting method; type: cell-based; settings: Staphylococcus aureus, read-out: percentage of inhibition (CFU)
Procedure, shortened: as §3

[11] = tested on: MSSA; assay: HRTEM observation of treated bacteria; type: cell-based, Staphylococcus aureus; settings: 150 µg/mL for 12 h
Procedure, shortened: as §4

[12] = tested on: MRSA; assay: CFU counting method; type: cell-based; settings: Staphylococcus aureus, read-out: percentage of inhibition (CFU)
Procedure, shortened: as §3

[13] = tested on: 3T3 murine fibroblast cells; assay: In vitro cytotoxicity MTT assay; type: cell-based; settings: 50 µg/mL, 24 h
[14] = In vitro cytotoxicity MTT assay; type: cell-based, murine; settings: mouse, 3T3 murine fibroblast cells, cell viability
[15] = tested on: MRSA-pvl-; assay: Kirby-Bauer disk diffusion test; type: cell-based, Staphylococcus aureus; settings: 18 h
Procedure, shortened: as §2

Structure (SMILES): CO[C@@]1(NC(=O)Cc2cccs2)C(=O)N2C(C(=O)O)=C(COC(N)=O)CS[C@@H]21 [CFX, cefoxitin]
inhibition (time-kill) [1]: total inhibition | inhibition (time-kill) ([2]; >3 h of exposure (Figure S2)): total inhibition | inhibition (time-kill) ([3]; >3 h of exposure (Figure S2)): total inhibition | inhibition (time-kill) [4]: total inhibition

ROS content ([7]; 50 and 300 μg/mL, 60 min post-exposure): significantly elevated | ROS content ([7]; 30 min of exposure): comparable ROS content to control groups | ROS content ([7]; 120 min post-exposure): reverted to the normal range
Structure (SMILES): O=C(O)c1cc(O)c(O)c(O)c1 [GA, Gallic acid]
concentration at which growth is inhibited (zone of inhibition) [5]: 150 µg/mL | inhibition (CFU) [6]: significant inhibition | concentration at which growth is inhibited (zone of inhibition) [8]: 300 µg/mL | morphological changes of bacterial cells (HRTEM) [9]: disrupted morphology and damaged surface | inhibition at 50 µg/mL [10]: 80.1% | morphological changes of bacterial cells (HRTEM) [11]: disrupted morphology and damaged surface | inhibition at 50 µg/mL [12]: 98.3% | inhibition at 150 µg/mL ([2]; 2 h): 44.9% | inhibition at 150 µg/mL [2]: 29.4% | cell viability [13]: 22.16% | viability at 24 h, 50 µg/mL ([14]; 24 h): 22.2% | viability at 72 h, 50 µg/mL ([14]; 72 h): 4.95% | concentration at which growth is inhibited (zone of inhibition) [15]: 300 µg/mL and 150 µg/mL | inhibition at 150 µg/mL ([3]; Staphylococcus aureus, MSSA, 2 h, read-out: percentage of inhibition (time-kill)): 50.7%
